Laboratory results as given in ChEMBL document CHEMBL1138555, “N-acylated and N,N'-diacylated imidazolidine-2-thione derivatives and N,N'-diacylated tetrahydropyrimidine-2(1H)-thione analogues: synthesis and antiproliferative activity” (Eur J Med Chem, 2009).

Key:
SK-MEL-28 = test: Growth inhibition of human SK-MEL-28 cells after 48 hrs by sulforhodamine B assay; format: functional; conditions: SK-MEL-28, 48 h
Method in brief: (§1)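 NCI screen panel. Five 10-fold concentrations from 10^-4 to 10^-8 M. Exposure for the last 48 h of a 72 h incubation. Growth estimated by sulforhodamine B protein assay. GI50 is the concentration giving 50% growth inhibition. Where that level was not reached or was exceeded, the value is given as above or below the highest or lowest concentration tested.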

NCI-H460 = test: Growth inhibition of human NCI-H460 cells after 48 hrs by sulforhodamine B assay; format: functional; conditions: NCI-H460, 48 h; method in brief: as §1
HT-29 = test: Growth inhibition of human HT-29 cells after 48 hrs by sulforhodamine B assay; format: functional; conditions: HT-29, 48 h; method in brief: as §1
MDA-MB-435 = test: Growth inhibition of human MDA-MB-435 cells after 48 hrs by sulforhodamine B assay; format: functional; conditions: MDA-MB-435, 48 h; method in brief: as §1
NCI-H23 = test: Growth inhibition of human NCI-H23 cells after 48 hrs by sulforhodamine B assay; format: functional; conditions: NCI-H23, 48 h; method in brief: as §1
MOLT-4 = test: Growth inhibition of human MOLT4 cells after 48 hrs by sulforhodamine B assay; format: functional; conditions: MOLT-4, 48 h; method in brief: as §1
HOP-92 = test: Growth inhibition of human HOP92 cells after 48 hrs by sulforhodamine B assay; format: functional; conditions: HOP-92, 48 h; method in brief: as §1
SK-MEL-2 = test: Growth inhibition of human SK-MEL-2 cells after 48 hrs by sulforhodamine B assay; format: functional; conditions: SK-MEL-2, 48 h; method in brief: as §1
M14 = test: Growth inhibition of human M14 cells after 48 hrs by sulforhodamine B assay; format: functional; conditions: M14, 48 h; method in brief: as §1
SR = test: Growth inhibition of human SR cells after 48 hrs by sulforhodamine B assay; format: functional
Method in brief: (§2)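 NCI in vitro panel screen. Compounds tested at five 10-fold dilutions, 10^-4 to 10^-8 M. Cells in 96-well plates were exposed for the last 48 h of a 72 h incubation. Viability/growth was read by sulforhodamine B protein assay. GI50 is the concentration giving 50% growth inhibition. Values beyond the tested range are reported as greater or less than the maximum or minimum concentration.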

UACC-62 = test: Growth inhibition of human UACC62 cells after 48 hrs by sulforhodamine B assay; format: functional; conditions: UACC-62, 48 h; method in brief: as §2
HOP-62 = test: Growth inhibition of human HOP62 cells after 48 hrs by sulforhodamine B assay; format: functional; conditions: HOP-62, 48 h; method in brief: as §1
OVCAR-3 = test: Growth inhibition of human OVCAR-3 cells after 48 hrs by sulforhodamine B assay; format: functional; conditions: OVCAR-3, 48 h; method in brief: as §1
SNB-75 = test: Growth inhibition of human SNB75 cells after 48 hrs by sulforhodamine B assay; format: functional; conditions: SNB-75, 48 h; method in brief: as §2
MCF7 = test: Growth inhibition of human MCF7 cells after 48 hrs by sulforhodamine B assay; format: functional; conditions: MCF7, 48 h; method in brief: as §1
DU-145 = test: Growth inhibition of human DU145 cells after 48 hrs by sulforhodamine B assay; format: functional; conditions: DU-145, 48 h; method in brief: as §1
U-251 = test: Growth inhibition of human U251 cells after 48 hrs by sulforhodamine B assay; format: functional; conditions: U-251, 48 h; method in brief: as §2
T47D = test: Growth inhibition of human T47D cells after 48 hrs by sulforhodamine B assay; format: functional; method in brief: as §2
SW-620 = test: Growth inhibition of human SW620 cells after 48 hrs by sulforhodamine B assay; format: functional; conditions: SW-620, 48 h; method in brief: as §2
NCI-H322M = test: Growth inhibition of human NCI-H322M cells after 48 hrs by sulforhodamine B assay; format: functional; method in brief: as §1
SN12C = test: Growth inhibition of human SN12C cells after 48 hrs by sulforhodamine B assay; format: functional; method in brief: as §2
786-0 = test: Growth inhibition of human 786-0 cells after 48 hrs by sulforhodamine B assay; format: functional; conditions: 786-0, 48 h; method in brief: as §1
NCI-H522 = test: Growth inhibition of human NCI-H522 cells after 48 hrs by sulforhodamine B assay; format: functional; conditions: NCI-H522, 48 h; method in brief: as §1
SNB-19 = test: Growth inhibition of human SNB19 cells after 48 hrs by sulforhodamine B assay; format: functional; conditions: SNB-19, 48 h; method in brief: as §2
PC-3 = test: Growth inhibition of human PC3 cells after 48 hrs by sulforhodamine B assay; format: functional; conditions: PC-3, 48 h; method in brief: as §1
MDA-MB-231 = test: Growth inhibition of human MDA-MB-231 cells after 48 hrs by sulforhodamine B assay; format: functional; conditions: MDA-MB-231, 48 h; method in brief: as §1
CAKI-1 = test: Growth inhibition of human Caki1 cells after 48 hrs by sulforhodamine B assay; format: functional; conditions: CAKI-1, 48 h; method in brief: as §1
A549 = test: Growth inhibition of human A549 cells after 48 hrs by sulforhodamine B assay; format: functional; conditions: A549, 48 h; method in brief: as §1
LOX IMVI = test: Growth inhibition of human LOXIMVI cells after 48 hrs by sulforhodamine B assay; format: functional; method in brief: as §1
K562 = test: Growth inhibition of human K562 cells after 48 hrs by sulforhodamine B assay; format: functional; conditions: K562, 48 h; method in brief: as §1
SK-MEL-5 = test: Growth inhibition of human SK-MEL-5 cells after 48 hrs by sulforhodamine B assay; format: functional; conditions: SK-MEL-5, 48 h; method in brief: as §1
EKVX = test: Growth inhibition of human EKVX cells after 48 hrs by sulforhodamine B assay; format: functional; method in brief: as §1
HL-60(TB) = test: Growth inhibition of human HL-60(TB) cells after 48 hrs by sulforhodamine B assay; format: functional; conditions: HL-60, 48 h
Method in brief: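 NCI 60-cell-line screen protocol: cells exposed to compound at five 10-fold dilutions from 10^-4 to 10^-8 M for the last 48 h of a 72 h incubation. Sulforhodamine B protein assay estimated viability/growth. GI50 (50% growth inhibition) derived; where not reached or exceeded, reported as greater or less than the highest or lowest concentration tested.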

SF-268 = test: Growth inhibition of human SF268 cells after 48 hrs by sulforhodamine B assay; format: functional; conditions: SF-268, 48 h; method in brief: as §1
OVCAR-8 = test: Growth inhibition of human OVCAR8 cells after 48 hrs by sulforhodamine B assay; format: functional; conditions: OVCAR-8, 48 h; method in brief: as §1
[1] = Growth inhibition of human […] cells after 48 hrs by sulforhodamine B assay; format: functional; method in brief: as §1
HCT-116 = test: Growth inhibition of human HCT116 cells after 48 hrs by sulforhodamine B assay; format: functional; conditions: HCT-116, 48 h; method in brief: as §1
TK-10 = test: Growth inhibition of human TK10 cells after 48 hrs by sulforhodamine B assay; format: functional; conditions: TK-10, 48 h; method in brief: as §2
SF-295 = test: Growth inhibition of human SF295 cells after 48 hrs by sulforhodamine B assay; format: functional; conditions: SF-295, 48 h; method in brief: as §1
BT-549 = test: Growth inhibition of human BT549 cells after 48 hrs by sulforhodamine B assay; format: functional; conditions: BT-549, 48 h; method in brief: as §1
SF-539 = test: Growth inhibition of human SF539 cells after 48 hrs by sulforhodamine B assay; format: functional; conditions: SF-539, 48 h; method in brief: as §1
OVCAR-4 = test: Growth inhibition of human OVCAR4 cells after 48 hrs by sulforhodamine B assay; format: functional; conditions: OVCAR-4, 48 h; method in brief: as §1
SK-OV-3 = test: Growth inhibition of human SKOV3 cells after 48 hrs by sulforhodamine B assay; format: functional; conditions: SK-OV-3, 48 h; method in brief: as §1
KM12 = test: Growth inhibition of human KM12 cells after 48 hrs by sulforhodamine B assay; format: functional; conditions: KM12, 48 h; method in brief: as §1
COLO 205 = test: Growth inhibition of human COLO205 cells after 48 hrs by sulforhodamine B assay; format: functional; conditions: COLO 205, 48 h; method in brief: as §1
MT4 = test: Antiproliferative activity against human MT4 cells assessed as reduction of growth by MTT assay; format: functional, cell-based
Method in brief: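 MT-4 lymphoblastoid T cells (ATCC) in RPMI 1640 with 10% FCS, penicillin/streptomycin, checked for mycoplasma. 1 × 10⁴ mock-infected cells per well with serial dilutions from a 100 mM DMSO stock. Incubated 4 days at 37 °C, viable cells counted by MTT. IC50 versus untreated controls by linear regression. Mean of three separate experiments.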

HCT-15 = test: Growth inhibition of human HCT15 cells after 48 hrs by sulforhodamine B assay; format: functional; conditions: HCT-15, 48 h; method in brief: as §1
Malme-3M = test: Growth inhibition of human MALME-3M cells after 48 hrs by sulforhodamine B assay; format: functional; method in brief: as §1
CCRF-CEM = test: Growth inhibition of human CCRF-CEM cells after 48 hrs by sulforhodamine B assay; format: functional; method in brief: as §1
UO-31 = test: Growth inhibition of human UO31 cells after 48 hrs by sulforhodamine B assay; format: functional; conditions: UO-31, 48 h; method in brief: as §2
RXF 393 = test: Growth inhibition of human RXF393 cells after 48 hrs by sulforhodamine B assay; format: functional; conditions: RXF 393, 48 h; method in brief: as §1
IGROV-1 = test: Growth inhibition of human IGROV1 cells after 48 hrs by sulforhodamine B assay; format: functional; conditions: IGROV-1, 48 h; method in brief: as §1
ACHN = test: Growth inhibition of human ACHN cells after 48 hrs by sulforhodamine B assay; format: functional; method in brief: as §1

`N#C/C(=C\N1CCN(C(=O)c2ccco2)C1=S)C(=O)c1ccccc1` showed a GI50 (SK-MEL-28) of 28 µM, a GI50 (NCI-H460) of 9.5 µM and a GI50 (HT-29) of 30.5 µM. The GI50 (MDA-MB-435) was 11 µM, the GI50 (NCI-H23) was 15.2 µM and the GI50 (MOLT-4) was 43.7 µM. The GI50 (HOP-92) was 26.9 µM, the GI50 (SK-MEL-2) was 3.7 µM and the GI50 (M14) was 14.9 µM. It also gave a GI50 (SR) of 2.8 µM, a GI50 (UACC-62) of 12.9 µM and a GI50 (HOP-62) of 22 µM. For the same compound, the GI50 (OVCAR-3) was 18.2 µM, the GI50 (SNB-75) was 68.2 µM and the GI50 (MCF7) was 4.5 µM. It also gave a GI50 (DU-145) of 5 µM, a GI50 (U-251) of 17 µM and a GI50 (T47D) of 7.2 µM. The GI50 (SW-620) was 5.9 µM, the GI50 (NCI-H322M) was 23.4 µM and the GI50 (SN12C) was 8.6 µM. For the same compound, the GI50 (786-0) was 16.1 µM, the GI50 (NCI-H522) was 3.7 µM and the GI50 (SNB-19) was 39.7 µM. For the same compound, the GI50 (PC-3) was 31.7 µM, the GI50 (MDA-MB-231) was 13.7 µM and the GI50 (CAKI-1) was 12.5 µM. It also gave a GI50 (A549) of 22 µM, a GI50 (LOX IMVI) of 17.9 µM and a GI50 (K562) of 5.5 µM. The GI50 (SK-MEL-5) was 8.3 µM, the GI50 (EKVX) was 17.8 µM and the GI50 (HL-60(TB)) was 31.5 µM. It also gave a GI50 (SF-268) of 31.2 µM, a GI50 (OVCAR-8) of 25.4 µM and a GI50 [1] of 5.6 µM. For the same compound, the GI50 (HCT-116) was 9.1 µM, the GI50 (TK-10) was 10.5 µM and the GI50 (SF-295) was 43.6 µM. The GI50 (BT-549) was 7.8 µM, the GI50 (SF-539) was 2.2 µM and the GI50 (OVCAR-4) was 29.8 µM. It also gave a GI50 (SK-OV-3) of 37.4 µM, a GI50 (KM12) of 6.5 µM and a GI50 (COLO 205) of 23.2 µM. For the same compound, the IC50 (MT4) was 3 µM, the GI50 (HCT-15) was 5.7 µM and the GI50 (Malme-3M) was 30.7 µM. The GI50 (CCRF-CEM) was 41.9 µM, the GI50 (UO-31) was 10.2 µM and the GI50 (RXF 393) was 4.1 µM. The GI50 (IGROV-1) was 19.4 µM and the GI50 (ACHN) was 16.6 µM.
